The nature of experiment [1]: Antioxidant activity assessed as ferric ion reducing ability after 20 mins by spectrophotometric analysis. It counts as functional.
Experiment [2] concerns Radical scavenging activity. The experiment in a line: Antioxidant activity assessed as DPPH radical scavenging activity after 30 mins by spectrophotometric analysis. It counts as functional. Summed up: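 DPPH radical bleaching followed as loss of absorbance at 517 nm; IC50 derived; mean ± SD, n = 3.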
A further experiment concerns Staphylococcus aureus. Put plainly: Antibacterial activity against Staphylococcus aureus after 24 hrs by agar dilution method. It counts as functional.
A further experiment relates to NIH3T3. The experiment in a line: Cytotoxicity against mouse NIH/3T3 cells after 48 hrs by SRB assay. It counts as cell-based. Conditions: NIH3T3, 48 h.
Experiment [3] in a line: Antioxidant activity assessed as hydroxyl radical scavenging activity after 1 hr by spectrophotometric analysis. It counts as functional.
For experiment [4], the system named is Staphylococcus epidermidis. The experiment in a line: Antibacterial activity against Staphylococcus albus after 24 hrs by agar dilution method. It counts as functional.
Another experiment concerns Pseudomonas aeruginosa. Put plainly: Antibacterial activity against Pseudomonas aeruginosa after 24 hrs by agar dilution method. It counts as functional.
The nature of experiment [5]: Antioxidant activity assessed as ferric ion reducing ability at 1 to 50 uM after 20 mins by spectrophotometric analysis. It counts as functional.
The test system of a further experiment is Escherichia coli. Put plainly: Antibacterial activity against Escherichia coli after 24 hrs by agar dilution method. It counts as functional.
Experiment [6] in a line: Antioxidant activity assessed as superoxide radical anion scavenging activity by spectrophotometric analysis. It counts as functional.
A further experiment concerns Bacillus cereus. The experiment in a line: Antibacterial activity against Bacillus cereus after 24 hrs by agar dilution method. It counts as functional.
Experiment [7] has as its system A549. The experiment in a line: Antioxidant activity in human A549 cells assessed as protection against H2O2-induced cell death at 50 to 100 uM preincubated for 1 hr prior to H2O2-challenge measured after 24 hrs by SRB assay. It counts as functional, cell-based.
In experiment [8] the test system is A549. Put plainly: Antioxidant activity in human A549 cells assessed as inhibition of AAPH-induced oxidative stress at 50 uM after 2 hrs by flow cytometric analysis relative to control. It counts as functional. The conditions noted are these: A549, 2 h. Summed up:
(§1)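 A549 cells pretreated with AAPH 1 h to induce ROS stress, then compound added; intracellular ROS (hydrogen peroxides, hydroxyl radicals) quantified with DCFH-DA, by fluorescence imaging (×200) or flow cytometry; one representative of three independent experiments.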

For experiment [9], the system named is A549. Put plainly: Antioxidant activity in human A549 cells assessed as decrease in AAPH-induced oxidative stress after 2 hrs by DCFH-DA staining-based fluorescent microscopic analysis. It counts as functional, cell-based. Summed up: as §1
Experiment [10] deals with A549. Put plainly: Antioxidant activity in human A549 cells assessed as inhibition of AAPH-induced oxidative stress at 100 uM after 2 hrs by flow cytometric analysis relative to control. It counts as functional. Conditions: A549, 2 h. Summed up:
as §1

Values after ≈ are worked out from the molar mass of the structure shown. Active and inactive are the calls of the source. No cut-off for these calls is given here. A value given as a limit tells only on which side of the number the result lay.

For `Oc1cccc(-c2nc3cc(O)ccc3[nH]2)c1`, in [1], the Activity entry was “Dose-dependent effect”. Besides, the EC50 in experiment [2] was 40 µM; in experiment [3], above 200 µM; in experiment [6], above 200 µM. For the same compound, the values for the MBC in the experiment with Staphylococcus aureus, in the experiment with Escherichia coli and with Bacillus cereus were 1.56 µM (≈ 0.353 µg/mL), above 200 µM and 50 µM (≈ 11.3 µg/mL), respectively. The MIC with Staphylococcus aureus is 1.56 µM (≈ 0.353 µg/mL); in experiment [4], above 200 µM; against Pseudomonas aeruginosa, above 200 µM; against Escherichia coli, 100 µM (≈ 22.6 µg/mL); with Bacillus cereus, 25 µM (≈ 5.66 µg/mL). The compound further gave an IC50 in the experiment on NIH3T3 above 200 µM. The result in experiment [5] was Active.
`CC(C)(C)c1cc(O)ccc1O` [E319]: in experiment [1], the Activity result was “Dose-dependent effect”. In addition, the EC50 in experiment [2] is 36 µM; in experiment [3] it was 65 µM; in experiment [6] it was above 200 µM.
As for `Oc1cc(O)cc(-c2nc3cc(O)ccc3[nH]2)c1`, in experiment [1], the Activity result was “Dose-dependent effect”. Besides, the figures for the EC50 in [2], in experiment [3] and in experiment [6] were 26 µM, above 200 µM and above 200 µM, respectively. Besides, the MBC was found to be 0.78 µM (≈ 0.189 µg/mL) with Staphylococcus aureus and 25 µM (≈ 6.06 µg/mL) against Bacillus cereus. For the same compound, the MIC is 0.78 µM (≈ 0.189 µg/mL) in the experiment on Staphylococcus aureus; above 200 µM in [4]; above 200 µM in the experiment with Pseudomonas aeruginosa; above 200 µM against Escherichia coli; 25 µM (≈ 6.06 µg/mL) in the experiment with Bacillus cereus. Moreover, the IC50 with NIH3T3 was above 200 µM. Moreover, in [5], the result was Active.
`Oc1ccc2[nH]c(-c3ccccc3O)nc2c1`: the Activity result in experiment [1] is “Dose-dependent effect”. For the same compound, the EC50 in experiment [2] was found to be 30 µM; in [3] it was 124 µM; in experiment [6], 169 µM. Further, the minimum bactericidal concentration (MBC) with Staphylococcus aureus is 1.56 µM (≈ 0.353 µg/mL); in experiment [4], above 200 µM; against Escherichia coli, 25 µM (≈ 5.66 µg/mL); against Bacillus cereus, 25 µM (≈ 5.66 µg/mL). Also, the MIC against Staphylococcus aureus was 1.56 µM (≈ 0.353 µg/mL); in [4], 100 µM (≈ 22.6 µg/mL); against Pseudomonas aeruginosa, above 200 µM; in the experiment on Escherichia coli it was 6.25 µM (≈ 1.41 µg/mL); against Bacillus cereus, 25 µM (≈ 5.66 µg/mL). Besides, the IC50 in the experiment with NIH3T3 was above 200 µM. The outcome in [5] was Active.
`Oc1ccc2[nH]c(-c3ccc(O)c(O)c3)nc2c1`: the Activity result in experiment [1] was “Dose-dependent effect”. Further, the EC50 is 33 µM in [2], 77 µM in [3] and above 200 µM in [6]. Also, the MIC in the experiment with Staphylococcus aureus was above 200 µM; in [4] it was above 200 µM; against Pseudomonas aeruginosa, above 200 µM; in the experiment with Escherichia coli, above 200 µM; against Bacillus cereus it was 100 µM (≈ 24.2 µg/mL). In addition, the IC50 with NIH3T3 was above 200 µM. Also, in experiment [5], the outcome was Active. In the experiment with Bacillus cereus, the MBC is above 200 µM.
For `Oc1ccc2[nH]c(-c3ccccc3)nc2c1`, in experiment [1], the Activity entry is “Dose-dependent effect”. Also, the figures for the EC50 in experiment [2], in experiment [3] and in [6] were 42 µM, above 200 µM and above 200 µM, respectively. Also, the values for the MBC with Staphylococcus aureus, against Escherichia coli and in the experiment with Bacillus cereus were 1.56 µM (≈ 0.328 µg/mL), above 200 µM and 100 µM (≈ 21 µg/mL), respectively. The MIC with Staphylococcus aureus was 1.56 µM (≈ 0.328 µg/mL); in experiment [4], above 200 µM; in the experiment on Pseudomonas aeruginosa, above 200 µM; in the experiment on Escherichia coli it was 100 µM (≈ 21 µg/mL); in the experiment on Bacillus cereus it was 50 µM (≈ 10.5 µg/mL). In addition, in the experiment on NIH3T3, the IC50 was above 200 µM. The result in experiment [5] was Active.
On to `COc1ccc(O)cc1-c1nc2cc(O)ccc2[nH]1`, for which the Activity result in [1] is “Dose-dependent effect”. For the same compound, the EC50 in [2] was 23 µM; in experiment [3] it was above 200 µM; in [6], above 200 µM. The MIC against Staphylococcus aureus is above 200 µM; in experiment [4] it was above 200 µM; with Pseudomonas aeruginosa, above 200 µM; against Escherichia coli, above 200 µM; in the experiment on Bacillus cereus, 100 µM (≈ 25.6 µg/mL). This compound also registered an IC50 with NIH3T3 above 200 µM. In [5], the result was Active. Moreover, the MBC in the experiment on Bacillus cereus is above 200 µM.
Consider `COc1ccc(-c2nc3cc(O)ccc3[nH]2)c(OC)c1`, for which, in [1], the Activity entry is “Dose-dependent effect”. In addition, the EC50 was 32 µM in experiment [2], above 200 µM in [3] and above 200 µM in experiment [6]. For the same compound, the figures for the MBC in the experiment with Staphylococcus aureus, against Escherichia coli and in the experiment with Bacillus cereus were 0.39 µM (≈ 0.105 µg/mL), 25 µM (≈ 6.76 µg/mL) and 50 µM (≈ 13.5 µg/mL), respectively. The MIC is 0.39 µM (≈ 0.105 µg/mL) against Staphylococcus aureus; above 200 µM in experiment [4]; above 200 µM against Pseudomonas aeruginosa; 12.5 µM (≈ 3.38 µg/mL) in the experiment with Escherichia coli; 50 µM (≈ 13.5 µg/mL) in the experiment on Bacillus cereus. Further, the IC50 in the experiment with NIH3T3 is above 200 µM. Besides, in [5], the result was Active.
Turning to `COc1cc(O)ccc1-c1nc2cc(O)ccc2[nH]1`, the Activity result in experiment [1] is “Dose-dependent effect”. Further, the half-maximal effective concentration (EC50) in [2] was 27 µM; in [3], 46 µM; in experiment [6] it was above 200 µM. For the same compound, the MIC was above 200 µM in the experiment with Staphylococcus aureus; above 200 µM in experiment [4]; above 200 µM in the experiment with Pseudomonas aeruginosa; 12.5 µM (≈ 3.2 µg/mL) in the experiment with Escherichia coli; above 200 µM in the experiment on Bacillus cereus. The same compound displayed an IC50 in the experiment with NIH3T3 above 200 µM. The result in the experiment with A549 [7] and with A549 [9] was Active. The inhibition at 50 µM in the experiment with A549 [8] was found to be 25.3%. Moreover, in the experiment with Escherichia coli, the MBC turned out to be 25 µM (≈ 6.41 µg/mL). Besides, the inhibition at 100 µM in the experiment with A549 [10] was found to be 70.4%.
`Oc1ccc(-c2nc3cc(O)ccc3[nH]2)cc1`: the Activity result in experiment [1] is “Dose-dependent effect”. The values for the EC50 in [2], in experiment [3] and in [6] were 34 µM, 159 µM and above 200 µM, respectively. For the same compound, the minimal bactericidal concentration (MBC) against Staphylococcus aureus amounted to 1.56 µM (≈ 0.353 µg/mL); against Bacillus cereus it was 50 µM (≈ 11.3 µg/mL). In addition, the MIC was 1.56 µM (≈ 0.353 µg/mL) against Staphylococcus aureus; above 200 µM in experiment [4]; above 200 µM in the experiment with Pseudomonas aeruginosa; above 200 µM against Escherichia coli; 50 µM (≈ 11.3 µg/mL) against Bacillus cereus. For the same compound, the IC50 in the experiment on NIH3T3 was above 200 µM. Also, the result in [5] was Active.
Regarding `COc1ccc(-c2nc3cc(OC)ccc3[nH]2)cc1`, the EC50 in experiment [2], in [3] and in experiment [6] was above 200 µM in each case. Also, the minimal bactericidal concentration (MBC) is 200 µM (≈ 50.9 µg/mL) in the experiment with Staphylococcus aureus, above 200 µM in [4], 100 µM (≈ 25.4 µg/mL) against Escherichia coli and 200 µM (≈ 50.9 µg/mL) against Bacillus cereus. Also, the MIC is 25 µM (≈ 6.36 µg/mL) in the experiment on Staphylococcus aureus; 100 µM (≈ 25.4 µg/mL) in experiment [4]; above 200 µM against Pseudomonas aeruginosa; 6.25 µM (≈ 1.59 µg/mL) against Escherichia coli; 50 µM (≈ 12.7 µg/mL) in the experiment with Bacillus cereus. In the experiment with NIH3T3, this compound displayed an IC50 above 200 µM.
For the compound `COc1cc(OC)cc(-c2nc3cc(OC)ccc3[nH]2)c1`, the EC50 in experiment [2], in [3] and in [6] was above 200 µM each time. In addition, the MIC (with Staphylococcus aureus; in experiment [4]; with Pseudomonas aeruginosa; with Escherichia coli; in the experiment with Bacillus cereus) was above 200 µM in each case. The IC50 in the experiment with NIH3T3 was above 200 µM.

The values are drawn from ChEMBL document CHEMBL2396641, “Synthesis, antioxidant, and antimicrobial evaluation of some 2-arylbenzimidazole derivatives” (Bioorg Med Chem Lett, 2013).
